Bioassay records deposited in PubChem BioAssay by The Scripps Research Institute Molecular Screening Center.
The list is not random: actives were taken first. Their share in the collection is about 2.8%.
PAFAH2 FP inh: inhibitors of human PAFAH2; recombinant PAFAH2, FP-rhodamine activity probe, fluorescence polarization; Q99487; inhibition, % at 3.39 µM; hit rate 0.99% among 340,000;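 active = inhibition above the mean over all tested compounds plus 3 SD, cut at about 30% in these data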;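 also: inhibitors block probe labeling of enzyme so polarization drops; 0% = enzyme with DMSO and 100% = wells lacking PAFAH2 protein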
PAFAH1B2 FP inh: PAFAH1B2 (human) inhibition | P68402 | recombinant PAFAH1B2, FP-rhodamine activity probe, fluorescence polarization | inhibition, % at 3.39 µM | hit rate 1.2% among 340,000 | AID 492953;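 active = inhibition above the mean of all tested compounds plus 3 SD, cut at about 24% in these data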;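 also: 0% = enzyme with DMSO and 100% = wells lacking PAFAH1B2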
Target sequence (P68402 whole entry, looked up): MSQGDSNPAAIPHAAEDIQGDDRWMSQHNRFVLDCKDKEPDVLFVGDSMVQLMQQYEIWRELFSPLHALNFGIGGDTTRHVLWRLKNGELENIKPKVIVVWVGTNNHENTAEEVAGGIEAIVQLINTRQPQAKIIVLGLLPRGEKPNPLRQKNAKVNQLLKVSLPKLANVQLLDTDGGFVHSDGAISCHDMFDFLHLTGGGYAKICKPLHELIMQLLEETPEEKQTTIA
pPAFAH FP inh: pPAFAH (human) enzyme inhibition. hit rate 1.5% among 330,000. AID 463082. inhibition, % at 3.39 µM. recombinant pPAFAH, FP-rhodamine probe fluorescence polarization;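 active = inhibition above the mean inhibition across the screen plus 3 SD, cut at about 25% in these data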;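 also: inhibitors block binding of the rhodamine activity-based probe so polarization drops; 0% = enzyme with DMSO and 100% = wells lacking pPAFAH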
Target sequence (Q13093 whole entry, looked up): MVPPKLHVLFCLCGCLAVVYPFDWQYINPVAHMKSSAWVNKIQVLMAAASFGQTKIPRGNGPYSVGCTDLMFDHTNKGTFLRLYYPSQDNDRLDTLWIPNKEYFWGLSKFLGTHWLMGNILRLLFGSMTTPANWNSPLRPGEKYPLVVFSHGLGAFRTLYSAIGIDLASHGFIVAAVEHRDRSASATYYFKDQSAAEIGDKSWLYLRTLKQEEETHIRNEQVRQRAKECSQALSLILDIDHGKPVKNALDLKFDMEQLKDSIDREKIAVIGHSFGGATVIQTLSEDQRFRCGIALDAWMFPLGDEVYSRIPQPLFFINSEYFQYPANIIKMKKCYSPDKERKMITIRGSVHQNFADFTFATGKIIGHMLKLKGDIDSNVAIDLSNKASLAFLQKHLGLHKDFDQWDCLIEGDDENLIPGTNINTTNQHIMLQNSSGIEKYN
PAFAH1B3 FP inh: PAFAH1B3 (human) inhibition; Q15102; recombinant PAFAH1B3, FP-rhodamine probe, fluorescence polarization; inhibition, % at 3.39 µM; hit rate 0.28% among 340,000;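 active = inhibition above the screen-wide average of all tested compounds plus 3 SD, cut at about 25% in these data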;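 also: 0% = enzyme with DMSO only and 100% = wells lacking PAFAH1B3 protein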
ARFGAP1 inhibitor: inhibits rat ARF GTPase activating protein 1 | Q62848 | Arfgap1-stimulated ARF1 GTP hydrolysis, GDP FP detection | inhibition, % at 16.5 µM | hit rate 0.26% among 360,000 | AID 651572;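 active = inhibition above a per-plate limit, mean inhibition of low control wells plus 3 SD, cut at about 25% in these data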;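 also: 0% = DMSO wells with enzyme and 100% = wells lacking Arfgap1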
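Material – truncated rat Arfgap1 GAP domain · Buffer or medium – HEPES-based buffer, pH 7.5 · Reagent – human ARF1(Δ1-17)-GTP substrate · Dosing – 16.5 µM single point, 1.26% DMSO · Schedule – GTP hydrolysis reaction 2 h at 25 °C · Technique – GDP detection by fluorescence polarization · Benchmarks – No-Arfgap1 wells (100%) versus DMSO full-reaction wells (0%) · Repeats – single replicate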
ASAP1 inh: ASAP1 ArfGAP inhibition; Q9ULH1; ASAP1-stimulated ARF1 GTP hydrolysis, GDP FP detection; inhibition, % at 16.5 µM; hit rate 0.19% among 360,000; AID 624377; in the data active = inhibition above about 25%;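 also: 0% = vehicle with enzyme and substrate and 100% = no enzyme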
PAFAH2 FP conf: confirmation of human PAFAH2 inhibitors; shares compounds with PAFAH2 FP inh; recombinant PAFAH2, FP-rhodamine activity probe, fluorescence polarization; inhibition, % at 3.39 µM; hit rate 65% among 2,300; AID 493030;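 active = mean inhibition over three repeats above a set limit taken from the earlier primary screen, cut at about 30% in these data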;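 also: inhibitor blocks binding of rhodamine activity probe so polarization falls; 0% = enzyme with DMSO and 100% = wells lacking PAFAH2 protein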
Numbers without * were called inactive.

Results for Cc1cc(C(=O)OCC(=O)Nc2cccc(S(=O)(=O)N(C)C)c2)c(C)o1 ?
PAFAH2 FP inh: 45*; PAFAH1B2 FP inh: 1; pPAFAH FP inh: 1; PAFAH1B3 FP inh: -4; ARFGAP1 inhibitor: 6; ASAP1 inh: 0; PAFAH2 FP conf: 34*

Results for COc1ccc(NC(=O)CSc2nnc3n2CCCCC3)cc1S(=O)(=O)N1CCOCC1 ?
PAFAH2 FP inh: 1; PAFAH1B2 FP inh: 7; pPAFAH FP inh: 3; PAFAH1B3 FP inh: 9; ARFGAP1 inhibitor: -9; ASAP1 inh: -7

How did CC1CCCC(NC(=O)COC(=O)c2ccccc2[N+](=O)[O-])C1C (centres undefined) do in these assays?
PAFAH2 FP inh: 65*; PAFAH1B2 FP inh: 6; pPAFAH FP inh: 7; PAFAH1B3 FP inh: 1; ARFGAP1 inhibitor: 2; ASAP1 inh: -1; PAFAH2 FP conf: 57*

How did Nc1ccc(-c2nc3cc([N+](=O)[O-])ccc3o2)cc1 do in these assays?
PAFAH2 FP inh: 1; PAFAH1B2 FP inh: 2; pPAFAH FP inh: -2; PAFAH1B3 FP inh: 5; ARFGAP1 inhibitor: 16; ASAP1 inh: -7

What do the screens show for `O=C(COC(=O)c1ccc(Cl)c(S(=O)(=O)N2CCCC2)c1)NC1CCCCC1`?
PAFAH2 FP inh: 36*; PAFAH1B2 FP inh: 3; pPAFAH FP inh: 11; PAFAH1B3 FP inh: 9; ARFGAP1 inhibitor: 7; ASAP1 inh: 8; PAFAH2 FP conf: 16

What do the screens show for `CCn1c(=S)[nH]c2scc(-c3cccs3)c2c1=O`?
PAFAH2 FP inh: 8; PAFAH1B2 FP inh: 9; PAFAH1B3 FP inh: 8; ARFGAP1 inhibitor: 3; ASAP1 inh: -6

What do the screens show for `Cc1ccc(S(=O)(=O)N2C[C@H]3C(=O)C[C@@H]4C(=O)N(c5ccccc5)C(=O)[C@@H]4[C@@H]3C[C@H]2c2cccc(Cl)c2)cc1`?
ARFGAP1 inhibitor: -13; ASAP1 inh: 5

How did N#Cc1ccccc1NC(=O)COC(=O)c1cccs1 do in these assays?
PAFAH2 FP inh: 84*; PAFAH1B2 FP inh: 5; pPAFAH FP inh: 4; PAFAH1B3 FP inh: -2; ARFGAP1 inhibitor: -3; ASAP1 inh: 12; PAFAH2 FP conf: 63*

How did C/C=C/C(=O)OCC(=O)Nc1ccc(OC)c(Cl)c1 do in these assays?
PAFAH2 FP inh: 39*; PAFAH1B2 FP inh: -3; pPAFAH FP inh: 6; PAFAH1B3 FP inh: 5; ARFGAP1 inhibitor: 8; ASAP1 inh: 3; PAFAH2 FP conf: 29

Results for Cc1oc2c(c1C(=O)NC(Cc1c[nH]c3ccccc13)C(=O)O)CCCC2 (centres undefined) ?
PAFAH2 FP inh: 39*; PAFAH1B2 FP inh: 4; pPAFAH FP inh: 8; PAFAH1B3 FP inh: 4; ARFGAP1 inhibitor: -6; ASAP1 inh: -9; PAFAH2 FP conf: 15

Results for C=C(C)COc1ccc2c(C)c(C)c(=O)oc2c1OCC(=C)C ?
PAFAH2 FP inh: 38*; PAFAH1B2 FP inh: 3; pPAFAH FP inh: 9; PAFAH1B3 FP inh: 4; ARFGAP1 inhibitor: -2; ASAP1 inh: -8; PAFAH2 FP conf: 40*

What do the screens show for `O=C(CNC(=S)N(CCCN1CCOCC1)Cc1cccs1)NCc1ccc(Cl)cc1`?
PAFAH2 FP inh: 48*; PAFAH1B2 FP inh: 7; pPAFAH FP inh: 4; PAFAH1B3 FP inh: 0; ARFGAP1 inhibitor: -4; ASAP1 inh: 2; PAFAH2 FP conf: 37*

How did COc1ccc(Cl)cc1C(=O)OCC(=O)NC1CCCC(C)C1C (centres undefined) do in these assays?
PAFAH2 FP inh: 35*; PAFAH1B2 FP inh: 7; PAFAH1B3 FP inh: 3; ARFGAP1 inhibitor: 2; ASAP1 inh: -3; PAFAH2 FP conf: 26

How did CCNc1ccc(C(=O)OCC(=O)NC(=O)NCC(C)C)cc1[N+](=O)[O-] do in these assays?
PAFAH2 FP inh: 33*; PAFAH1B2 FP inh: 3; pPAFAH FP inh: 0; PAFAH1B3 FP inh: 8; ARFGAP1 inhibitor: 9; ASAP1 inh: -16; PAFAH2 FP conf: 27

How did CCNC(C(=O)c1c[nH]c2c(CC)cccc12)c1ccccc1 (centres undefined) do in these assays?
PAFAH2 FP inh: 1; PAFAH1B2 FP inh: 2; pPAFAH FP inh: 2; PAFAH1B3 FP inh: 3; ARFGAP1 inhibitor: 9; ASAP1 inh: -3

How did CC(C)(C)NC(=O)COC(=O)c1ccc(NC(=O)CC#N)cc1 do in these assays?
PAFAH2 FP inh: 67*; PAFAH1B2 FP inh: 4; pPAFAH FP inh: 7; PAFAH1B3 FP inh: 2; ARFGAP1 inhibitor: -4; ASAP1 inh: 8; PAFAH2 FP conf: 53*

What do the screens show for `COc1cccc(/C=C/C(=O)OCC(=O)NC(=O)NC2CCCC2)c1`?
PAFAH2 FP inh: 20; PAFAH1B2 FP inh: 5; pPAFAH FP inh: 0; PAFAH1B3 FP inh: 8; ARFGAP1 inhibitor: -18; ASAP1 inh: 5

Results for CC(=O)Nc1ccc(Nc2nc(C)nc3c2oc2ccccc23)cc1 ?
PAFAH2 FP inh: -3; PAFAH1B2 FP inh: 8; pPAFAH FP inh: 6; PAFAH1B3 FP inh: 0; ARFGAP1 inhibitor: 7; ASAP1 inh: -1

Results for COc1ccccc1NC(=O)COC(=O)c1oc2ccccc2c1C ?
PAFAH2 FP inh: 0; PAFAH1B2 FP inh: -6; pPAFAH FP inh: 2; PAFAH1B3 FP inh: -1; ARFGAP1 inhibitor: 6; ASAP1 inh: 1

What do the screens show for `CN(C(=O)COC(=O)c1c2c(nc3ccccc13)/C(=C/c1cccc([N+](=O)[O-])c1)CCC2)C1CCS(=O)(=O)C1` (centres undefined)?
PAFAH2 FP inh: -14; PAFAH1B2 FP inh: -4; pPAFAH FP inh: 24; PAFAH1B3 FP inh: -1; ARFGAP1 inhibitor: -6; ASAP1 inh: -9

Results for Cc1nn(-c2ccc(C(=O)N3CCN(S(=O)(=O)c4ccccc4C(F)(F)F)CC3)cc2)c(C)c1Cl ?
PAFAH2 FP inh: 8; PAFAH1B2 FP inh: -1; pPAFAH FP inh: 0; PAFAH1B3 FP inh: 3; ARFGAP1 inhibitor: 2; ASAP1 inh: -16

Results for COC(=O)[C@@]12C[C@@H](CC(=O)NCCCN3CCCC3=O)C(=O)N(CCc3ccc(OC)c(OC)c3)C1=CCC(C)(C)C2 ?
ARFGAP1 inhibitor: -8; ASAP1 inh: 7

What do the screens show for `CC(C)(C)C(=O)OC/C(N)=N/OC(=O)c1ccc(Cl)cc1`?
PAFAH2 FP inh: 85*; PAFAH1B2 FP inh: 11; pPAFAH FP inh: 10; PAFAH1B3 FP inh: 3; ARFGAP1 inhibitor: 9; ASAP1 inh: 0; PAFAH2 FP conf: 65*

What do the screens show for `Cc1ccsc1C(=O)OCC(=O)NCc1ccccc1`?
PAFAH2 FP inh: 34*; PAFAH1B2 FP inh: 0; pPAFAH FP inh: 8; PAFAH1B3 FP inh: 8; ARFGAP1 inhibitor: -8; ASAP1 inh: 4; PAFAH2 FP conf: 23

How did Cc1n[nH]c(=O)n(N=Cc2c[nH]c3ccccc23)c1=O do in these assays?
ARFGAP1 inhibitor: -9; ASAP1 inh: 1

Results for O=C1c2ccccc2C(Nc2ccc3c(c2)OCCO3)N1c1ccccn1 (centres undefined) ?
PAFAH2 FP inh: 2; PAFAH1B2 FP inh: 0; pPAFAH FP inh: 5; PAFAH1B3 FP inh: 11; ARFGAP1 inhibitor: 1; ASAP1 inh: 3
